Series [1] relates to Mycobacterium tuberculosis. Description: Antimycobacterial activity against INH/RIF/rifabutine/STM resistant Mycobacterium tuberculosis 9449/2006 after 14 days. It is filed as functional. To be noted: 9449/2006, 336 h. A digest of the protocol: (§1)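 MIC against four MDR-TB strains and one XDR-TB strain, each inoculated at 10^-3 dilution, using the same broth method as for drug-susceptible M. tuberculosis. Concentrations tested were 1000 down to 1 µM in twofold-type steps (1000, 500, 250, 125, 62.5, 32, 16, 8, 4, 2, 1 µM). MIC is the lowest concentration with complete growth inhibition.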

The subject of series [2] is Mycobacterium tuberculosis. Description: Antimycobacterial activity against INH/RIF/rifabutine/STM resistant Mycobacterium tuberculosis 9449/2006 after 21 days. In kind it is functional. To be noted: 9449/2006, 504 h. The gist of the method: as §1
In series [3] the test system is Mycobacterium tuberculosis. Description: Antimycobacterial activity against INH/RIF/rifabutine/STM/EMB/clofazimine resistant Mycobacterium tuberculosis Praha 1 after 14 days. To be noted: Praha 1, 336 h. It is filed as functional. The gist of the method: as §1
Series [4] has as its system Mycobacterium tuberculosis. Description: Antimycobacterial activity against INH/RIF/rifabutine/STM/EMB/clofazimine resistant Mycobacterium tuberculosis Praha 1 after 21 days. It is filed as functional. To be noted: Praha 1, 504 h. A digest of the protocol: as §1
In series [5] the test system is Mycobacterium tuberculosis. Description: Antimycobacterial activity against INH/RIF/rifabutine/STM/EMB/OFX/clofazimine resistant Mycobacterium tuberculosis Praha 4 after 14 days. In kind it is functional. To be noted: Praha 4, 336 h. A digest of the protocol: as §1
In series [6] the test system is Mycobacterium tuberculosis. Description: Antimycobacterial activity against INH/RIF/rifabutine/STM/EMB/OFX/clofazimine resistant Mycobacterium tuberculosis Praha 4 after 21 days. It is filed as functional. To be noted: Praha 4, 504 h. A digest of the protocol:
as §1

Series [7] concerns Mycobacterium tuberculosis. The experiment in a line: Antimycobacterial activity against INH/RIF/rifabutine/STM/EMB resistant Mycobacterium tuberculosis 234/2005 after 14 days. In kind it is functional. To be noted: 234/2005, 336 h. A digest of the protocol:
as §1

For series [8], the system named is Mycobacterium tuberculosis. Description: Antimycobacterial activity against INH/RIF/rifabutine/STM/EMB resistant Mycobacterium tuberculosis 234/2005 after 21 days. It is filed as functional. To be noted: 234/2005, 504 h. The gist of the method:
as §1

Series [9] has as its system Mycobacterium tuberculosis. Description: Antimycobacterial activity against INH/RIF/rifabutine/STM/EMB/OFX/gentamicin/amikacin resistant Mycobacterium tuberculosis Praha 131 after 14 days. It is filed as functional. To be noted: Praha 131, 336 h. A digest of the protocol:
as §1

The test system of series [10] is Mycobacterium tuberculosis. The experiment in a line: Antimycobacterial activity against INH/RIF/rifabutine/STM/EMB/OFX/gentamicin/amikacin resistant Mycobacterium tuberculosis Praha 131 after 21 days. In kind it is functional. To be noted: Praha 131, 504 h. A digest of the protocol: as §1
Series [11] is described as follows: Selectivity index, ratio of IC50 for human HepG2 cells to MIC for INH/RIF/rifabutine/STM resistant Mycobacterium tuberculosis 9449/2006. To be noted: read-out: Selectivity Index. In kind it is toxicity. The gist of the method: (§2)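 SI is calculated as HepG2 IC50 divided by MIC. HepG2 cells (passage 2-4) were grown in EMEM with 10% FBS, L-glutamine and non-essential amino acids. Compounds in DMSO were tested in triplicate at eight concentrations, and viability was read by MTS tetrazolium reduction. 10% DMSO served as the 0% viability control.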

Series [12] is described as follows: Selectivity index, ratio of IC50 for human HepG2 cells to MIC for INH/RIF/rifabutine/STM/EMB/clofazimine resistant Mycobacterium tuberculosis Praha 1. In kind it is toxicity. To be noted: read-out: Selectivity Index. A digest of the protocol: as §2
A short description of series [13]: Selectivity index, ratio of IC50 for human HepG2 cells to MIC for INH/RIF/rifabutine/STM/EMB/OFX/clofazimine resistant Mycobacterium tuberculosis Praha 4. To be noted: read-out: Selectivity Index. In kind it is toxicity. The gist of the method: as §2
A short description of series [14]: Selectivity index, ratio of IC50 for human HepG2 cells to MIC for INH/RIF/rifabutine/STM/EMB resistant Mycobacterium tuberculosis 234/2005. In kind it is toxicity. To be noted: read-out: Selectivity Index. A digest of the protocol: as §2
The nature of series [15]: Selectivity index, ratio of IC50 for human HepG2 cells to MIC for INH/RIF/rifabutine/STM/EMB/OFX/gentamicin/amikacin resistant Mycobacterium tuberculosis Praha 131. It is filed as toxicity. To be noted: read-out: Selectivity Index. A digest of the protocol: as §2
Series [16] in a line: Selectivity ratio of MIC for INH/RIF/rifabutine/STM resistant Mycobacterium tuberculosis 9449/2006 to MIC for Mycobacterium tuberculosis H37Rv. In kind it is functional.
Series [17] in a line: Selectivity ratio of MIC for INH/RIF/rifabutine/STM/EMB/clofazimine resistant Mycobacterium tuberculosis Praha 1 to MIC for Mycobacterium tuberculosis H37Rv. In kind it is functional.
The nature of series [18]: Selectivity ratio of MIC for INH/RIF/rifabutine/STM/EMB/OFX/clofazimine resistant Mycobacterium tuberculosis Praha 4 to MIC for Mycobacterium tuberculosis H37Rv. In kind it is functional.
Series [19] in a line: Selectivity ratio of MIC for INH/RIF/rifabutine/STM/EMB resistant Mycobacterium tuberculosis 234/2005 to MIC for Mycobacterium tuberculosis H37Rv. It is filed as functional.
Series [20] is described as follows: Selectivity ratio of MIC for INH/RIF/rifabutine/STM/EMB/OFX/gentamicin/amikacin resistant Mycobacterium tuberculosis Praha 131 to MIC for Mycobacterium tuberculosis H37Rv. It is filed as functional.

In brackets after ≈: the same amount, converted by molar mass. Bounds are passed on as bounds.

One may read the MIC as the least concentration at which growth counts as inhibited. Consider `CCCCCCCCCCCCNc1nnc(-c2ccncc2)o1`, for which the minimum inhibitory concentration (MIC) in series [1] was determined as 4 µM (≈ 1.32 µg/mL); in [2], 4 µM (≈ 1.32 µg/mL); in series [3], 4 µM (≈ 1.32 µg/mL); in series [4] it was 8 µM (≈ 2.64 µg/mL); in [5], 4 µM (≈ 1.32 µg/mL); in series [6], 8 µM (≈ 2.64 µg/mL). In addition, the MIC was found to be 4 µM (≈ 1.32 µg/mL) in series [7], 8 µM (≈ 2.64 µg/mL) in series [8], 4 µM (≈ 1.32 µg/mL) in series [9] and 8 µM (≈ 2.64 µg/mL) in [10]. For the same compound, the selectivity ratio was above 6.25 in series [11]; above 6.25 in [12]; above 6.25 in series [13]; above 6.25 in series [14]; above 12.5 in series [15].
As for `CCNC(=O)NNC(=O)c1ccncc1`, the MIC in [1], in series [2], in [3], in series [4], in [5] and in series [6] was 125 µM (≈ 26 µg/mL) throughout. Further, the minimal inhibitory concentration (MIC) in [7], in series [8], in series [9] and in [10] was 125 µM (≈ 26 µg/mL) in each case. The selectivity ratio in series [11], in series [12], in series [13], in [14] and in series [15] was above 32 each time.
As for `CNC(=O)NNC(=O)c1ccncc1`, the MIC in series [1], in [2], in [3], in series [4], in series [5] and in [6] was 62.5 µM (≈ 12.1 µg/mL) each time. The MIC in series [7] stood at 62.5 µM (≈ 12.1 µg/mL); in [8], 62.5 µM (≈ 12.1 µg/mL); in [9], 32 µM (≈ 6.21 µg/mL); in series [10] it was 62.5 µM (≈ 12.1 µg/mL). The selectivity ratio in [11], in [12], in [13], in [14] and in series [15] was above 80 each time. Further, the Ratio in [16], in [17], in series [18], in series [19] and in series [20] was below 125 in each case.
For `CCCNC(=O)NNC(=O)c1ccncc1`, the MIC in series [1], in [2], in series [3], in series [4], in [5] and in series [6] was 16 µM (≈ 3.56 µg/mL) throughout. Further, the minimal inhibitory concentration (MIC) in series [7], in [8], in series [9] and in series [10] was 16 µM (≈ 3.56 µg/mL) in each case. In addition, the selectivity ratio in [11], in [12], in series [13], in series [14] and in series [15] was above 312 in each case. Also, the Ratio in series [16], in series [17], in series [18], in series [19] and in series [20] was below 125 throughout.

Source of the values: ChEMBL document CHEMBL4152223 (Eur J Med Chem, 2018).
